The text below walks through data of ChEMBL document CHEMBL2401679, “Synthesis and on-target antibacterial activity of novel 3-elongated arylalkoxybenzamide derivatives as inhibitors of the bacterial cell division protein FtsZ” (2013).

Structures are written as SMILES. Values after ≈ are worked out from the molar mass of the structure shown. Active and inactive are the calls of the source. No cut-off for these calls is given here.

As a reminder, the MIC is the lowest concentration that inhibits growth of the organism. A high value points to weaker potency.

Assay [1] deals with Bacillus subtilis. The assay can be described thus: Antibacterial activity against penicillin-susceptible Bacillus subtilis ATCC 9372 after 24 hrs by broth microdilution method. To be noted: ATCC 9372, 24 h. The format is functional. A digest of the protocol:
(§1)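 MIC by broth microdilution following the NCCLS standard method. Test strains were penicillin-susceptible: B. subtilis ATCC9372, S. aureus ATCC25923, S. pneumoniae ATCC49619 and Streptococcus pyogenes PS.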

For assay [2], the system named is Bacillus subtilis. The assay can be described thus: Ratio of compound to 3-MBA for inhibition of cell division in penicillin-susceptible Bacillus subtilis ATCC 9372. Type of assay: functional.
Assay [3] deals with Bacillus subtilis. Kind of assay: Ratio of compound MIC to 3-MBA MIC for penicillin-susceptible Bacillus subtilis ATCC 9372. The format is functional.
Assay [4] has as its system Staphylococcus aureus. Kind of assay: Antibacterial activity against […] Staphylococcus aureus ATCC 29213 after 24 hrs by broth microdilution method. The format is functional. The note with it: ATCC 29213, 24 h. A digest of the protocol: (§2)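 MIC by standard broth microdilution following NCCLS recommendations. S. aureus ATCC29213 is a […] strain. The S. aureus PR strain is a penicillin-resistant clinical isolate that has not been characterized. The MIC was taken as the in vitro antibacterial activity value.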

The test system of assay [5] is Staphylococcus aureus. Kind of assay: Antibacterial activity against penicillin-resistant Staphylococcus aureus clinical isolate after 24 hrs by broth microdilution method. The format is functional. A digest of the protocol:
as §2
Background: In broth dilution the organism is exposed to a series of concentrations in liquid medium.

For assay [6], the system named is Staphylococcus aureus. Kind of assay: Inhibition of cell division in penicillin-susceptible Staphylococcus aureus ATCC 25923 assessed as lowest concentration required to ballooning after 5 hrs by phase-contrast light microscopy analysis. Type of assay: functional. A digest of the protocol: (§3)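 Cell morphology of B. subtilis ATCC9372 or S. aureus ATCC25923 was examined by phase-contrast light microscopy. The value recorded is the lowest compound concentration at which B. subtilis filamentation or S. aureus ballooning appeared. This is taken as on-target cell division inhibition.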

In assay [7] the test system is Streptococcus pneumoniae. The assay can be described thus: Antibacterial activity against penicillin-susceptible Streptococcus pneumoniae ATCC 49619 after 24 hrs by broth microdilution method. The format is functional. The note with it: ATCC 49619, 24 h. A digest of the protocol:
as §1

Assay [8] concerns Staphylococcus aureus. Kind of assay: Antibacterial activity against penicillin-susceptible Staphylococcus aureus ATCC 25923 after 24 hrs by broth microdilution method. Type of assay: functional. The note with it: ATCC 25923, 24 h. The method in brief:
as §1

Assay [9] deals with Bacillus subtilis. The assay can be described thus: Inhibition of cell division in penicillin-susceptible Bacillus subtilis ATCC 9372 assessed as lowest concentration required to filamentation after 5 hrs by phase-contrast light microscopy analysis. Type of assay: functional. The method in brief:
as §3

In assay [10] the test system is Streptococcus pyogenes. The assay can be described thus: Antibacterial activity against penicillin-susceptible Streptococcus pyogenes after 24 hrs by broth microdilution method. The format is functional. The method in brief: as §1
In assay [11] the test system is Staphylococcus aureus. Kind of assay: Inhibition of cell division in penicillin-susceptible Staphylococcus aureus ATCC 25923 at 2048 to 4096 ug/ml after 5 hrs by phase-contrast light microscopy analysis. Type of assay: functional, organism-based.
Assay [12] relates to Bacillus subtilis. Kind of assay: Inhibition of cell division in penicillin-susceptible Bacillus subtilis ATCC 9372 at 2048 to 4096 ug/ml after 5 hrs by phase-contrast light microscopy analysis. The format is functional, organism-based.
The subject of assay [13] is Staphylococcus aureus. The assay can be described thus: Ratio of compound MIC to 3-MBA MIC for penicillin-susceptible Staphylococcus aureus ATCC 25923. Type of assay: functional.
Assay [14] concerns Staphylococcus aureus. The assay can be described thus: Ratio of compound MIC to 3-MBA MIC for penicillin-resistant Staphylococcus aureus clinical isolate. The format is functional.

Turning to `NC(=O)c1cccc(OCCCCCCCl)c1`, the MIC in assay [1] was 16 µg/mL (≈ 62.6 µM); in [4], 64 µg/mL (≈ 250 µM); in [5], 32 µg/mL (≈ 125 µM); in assay [7] it was over 128 µg/mL; in assay [8], 32 µg/mL (≈ 125 µM); in [10] it was over 128 µg/mL. For the same compound, the values for the Ratio in [2] and in [3] were 128 and 256, respectively. In addition, the INH in assay [6] turned out to be 32 µg/mL; in assay [9], 4 µg/mL.
As for `COc1ccc(OCCCCOc2cccc(C(N)=O)c2)cc1`, the MIC was 1020 µg/mL (≈ 3250 µM) in assay [1]; over 128 µg/mL in assay [4]; over 128 µg/mL in [5]; over 128 µg/mL in [7]; 4100 µg/mL (≈ 13000 µM) in assay [8]; over 128 µg/mL in assay [10]. Moreover, the inhibition result in assay [11] was “inactive”. Further, the INH in assay [9] came out at 32 µg/mL.
With `Cc1nc2ccccc2n1CCCCOc1cccc(C(N)=O)c1`, the MIC was 1020 µg/mL (≈ 3170 µM) in assay [1]; over 128 µg/mL in assay [4]; over 128 µg/mL in assay [5]; over 128 µg/mL in assay [7]; 1020 µg/mL (≈ 3170 µM) in assay [8]; over 128 µg/mL in [10]. The inhibition entry in assay [11] and in [12] was “inactive” throughout.
As to `NC(=O)c1cccc(OCCCCBr)c1`, the MIC in assay [1] is 16 µg/mL (≈ 58.8 µM); in assay [4], 8 µg/mL (≈ 29.4 µM); in assay [5], 8 µg/mL (≈ 29.4 µM); in assay [7] it was over 128 µg/mL; in [8], 8 µg/mL (≈ 29.4 µM); in [10], over 128 µg/mL. Besides, the Ratio is reported as 256 in [3], 256 in assay [13] and 512 in assay [14]. In addition, the INH in assay [6] and in assay [9] was 8 µg/mL throughout.
On to `NC(=O)c1cccc(OCCCCCl)c1`, for which the MIC in [1] was 32 µg/mL (≈ 141 µM); in [4] it was 8 µg/mL (≈ 35.1 µM); in assay [5], 8 µg/mL (≈ 35.1 µM); in assay [7], over 128 µg/mL; in assay [8], 8 µg/mL (≈ 35.1 µM); in assay [10] it was over 128 µg/mL. For the same compound, the INH in [6] worked out at 32 µg/mL; in assay [9], 16 µg/mL. Further, the figures for the Ratio in assay [13] and in [14] were 256 and 512, respectively.
Turning to `NC(=O)c1cccc(OCCCCn2cncn2)c1`, the MIC in assay [1] is 1020 µg/mL (≈ 3930 µM); in assay [4] it was over 128 µg/mL; in assay [5] it was over 128 µg/mL; in assay [7], over 128 µg/mL; in [8], 1020 µg/mL (≈ 3930 µM); in assay [10], over 128 µg/mL. The INH in assay [6] came to 1024 µg/mL. In assay [12], the inhibition result was “inactive”.
With `CCCCOCCCCCOc1cccc(C(N)=O)c1`, the MIC in assay [1] was 8 µg/mL (≈ 28.6 µM); in [4] it was 4 µg/mL (≈ 14.3 µM); in [5] it was 8 µg/mL (≈ 28.6 µM); in assay [7], over 128 µg/mL; in assay [8], 8 µg/mL (≈ 28.6 µM); in [10], over 128 µg/mL. The Ratio is reported as 512 in assay [3] and 256 in assay [13]. In addition, the values for the INH in assay [6] and in assay [9] were 16 µg/mL and 8 µg/mL, respectively.
As to `COc1cccc(C(N)=O)c1`, the MIC was 4100 µg/mL (≈ 27100 µM) in assay [1]; 2050 µg/mL (≈ 13500 µM) in assay [4]; 4100 µg/mL (≈ 27100 µM) in assay [5]; over 128 µg/mL in assay [7]; 2050 µg/mL (≈ 13500 µM) in assay [8]; over 128 µg/mL in assay [10]. For the same compound, the inhibition result in [11] is “inactive”. The INH in assay [9] was determined as 512 µg/mL.
For `NC(=O)c1cccc(OCCCSc2nc3ccccc3[nH]2)c1`, the MIC in assay [1] was 16 µg/mL (≈ 48.9 µM); in assay [4] it was over 128 µg/mL; in assay [5], over 128 µg/mL; in [7], over 128 µg/mL; in assay [8], 1020 µg/mL (≈ 3130 µM); in assay [10], over 128 µg/mL. The INH in assay [6] is 512 µg/mL; in [9], 4 µg/mL.
On to `NC(=O)c1cccc(OCCCOc2ccc([N+](=O)[O-])cc2)c1`, for which the MIC in assay [1] was 4 µg/mL (≈ 12.6 µM); in assay [4] it was over 128 µg/mL; in assay [5], over 128 µg/mL; in assay [7], over 128 µg/mL; in assay [8], 1020 µg/mL (≈ 3240 µM); in assay [10] it was over 128 µg/mL. In addition, the values for the INH in assay [6] and in [9] were 512 µg/mL and 4 µg/mL, respectively.
